Assay outcomes deposited in PubChem by several laboratories.
STAT3 act: increases IL-6 driven STAT3 reporter signal; U3A cells, IL-6 STAT3-luciferase reporter, luminescence; 100% = signal with IL-6 EC80 alone; activation (% of control), % at 5.6 µM; hit rate 0.91% among 190,000; AID 871;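 active = activation above the screen-wide mean of compound activation plus 3 SD, cut at about 130% in these data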
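Assay system – human STAT1-deficient U3A cells with stable STAT3-luciferase reporter · Also added – IL-6 (33 ng/mL) · Schedule – compound 1 h, then IL-6 6 h at 37 °C · Technique – reporter luminescence signal · Evaluation – % activation versus median of IL-6-stimulated wells · Benchmarks – IL-6-only wells as 100% reference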
MT stabilize HCS: stabilizes microtubules in HeLa cells. HeLa tubulin immunostaining HCS, 24 h; share of cells brighter than vehicle mean+2SD. % tubulin-high responders, % at 10 µM. hit rate 0.83% among 200,000. AID 2205;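 active = plate Z-score above 3 for both tubulin-high and condensed-nucleus cell shares, with cell loss under 80%, at 10 µM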;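 note: anti alpha tubulin signal scored within the nucleus-defined area of each cell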
STAT1 inh: reduces IFN-gamma driven STAT1 reporter signal; NIH 3T3 STAT1-luciferase reporter, luminescence; inhibition, % at 5.5 µM; hit rate 0.35% among 200,000;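 active = inhibition above a set limit, the mean inhibition across all tested compounds plus 3 SD, cut at about 34% in these data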
bCat nuc transl: beta-catenin nuclear translocation modulation; AID 1665; hit rate 0.3% among 190,000; HeLa beta-catenin nuclear translocation, immunofluorescence imaging; nuclear translocation activity, % at 5 µM;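 active = nuclear translocation activity above 50% at 5 µM, with a well cell count of 50 or more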;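 note: per-cell ratio of nuclear to cytoplasmic median beta-catenin stain intensity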
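System: HeLa cells, endogenous beta-catenin; compound dosing: 5 µM primary single dose, 0.1% DMSO, 0.02–20 µM confirmation series; incubation: 24 h compound exposure at 37°C, 5% CO2; signal: beta-catenin immunofluorescence imaging with DAPI; evaluation: % activation, nuclear-to-cytoplasmic median beta-catenin signal ratio per cell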
STAT3 blocker: STAT3 signaling inhibition. inhibition, % at 5.5 µM. AID 862. hit rate 0.89% among 190,000. U3A cells, IL-6 STAT3-luciferase reporter, luminescence; host cell line lacks STAT1;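 active = inhibition above the mean inhibition across all screened compounds plus 3 SD, cut at about 44% in these data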
Each line names hits and unclear results; the compound was inactive in the other large screens. An excerpt weighted towards active compounds, which were near 2.4% of everything screened.

COc1ccccc1N1C(=O)N(C(C)=O)C2C1Nc1ccccc1N2C (stereo unspecified)	STAT3 act 134
O=C(/C=C\Nc1ccccn1)c1ccc(Cl)cc1	STAT1 inh 56, STAT3 blocker 100
CCSc1nnc(NC(=O)Nc2cccc(C)c2)s1	none (no result: STAT3 act, MT stabilize HCS, STAT1 inh, STAT3 blocker)
O=C(Cc1ccccc1)NCc1cccnc1	none
COc1ccc(/C=N/NS(=O)(=O)c2ccc(C)cc2)cc1OC(=O)c1ccc(C)cc1	none
Cc1nc(C(=O)N2CCc3c([nH]c4ccccc34)C2c2cc(F)ccc2F)cs1 (stereo unspecified)	STAT3 act 134
Cc1cc(=O)n2c(n1)NC(Nc1cccc(C)c1C)=NC2c1ccccc1 (stereo unspecified)	none (no result: STAT3 act, MT stabilize HCS, STAT1 inh, STAT3 blocker)
Cc1cc(C)n(-c2nnc3n2N=C(c2ccccc2)CS3)n1	none (no result: bCat nuc transl)
Cc1nc2c(ccc3nc(NC(=O)C4CC4)sc32)s1	STAT3 act 157
CSc1ccc(/C=N/NC(=O)c2ccccc2Cl)cc1	MT stabilize HCS 15
O=C(O)C(CC1CCCCC1)N1CCS(=O)(=O)CC1 (stereo unspecified)	none
CC(C)CC(=O)Nc1nc2ccc(S(=O)(=O)N3CCOCC3)cc2s1	MT stabilize HCS 49
CCc1cccc2c(C(=O)C(F)(F)F)cn(CC(=O)N3CCOCC3)c12	none
C/C(CC(=O)NCc1ccco1)=N\NC(=O)COc1ccc(Cl)cc1Cl	bCat nuc transl 59
COC(=O)c1sc2ccccc2c1-n1cccc1C(=O)C(=O)Nc1ccc(Cl)cc1	MT stabilize HCS 40 (no result: bCat nuc transl)
Cc1ccc(S(=O)(=O)N(C)c2ccc3sc(C)nc3c2)cc1	MT stabilize HCS 18
CCOC(=O)c1c(C)nn(-c2ccc(NC(=O)CSCC(=O)O)cc2)c1C	none (no result: STAT3 act, MT stabilize HCS, STAT1 inh, STAT3 blocker)
CCOCCCNc1ncnc2c1[nH]c1ccccc12	none (no result: bCat nuc transl)
O=C(Cc1ccc(-c2ccccc2)cc1)NCc1cccnc1	MT stabilize HCS 13
CSc1nc(N(C)NC(=O)c2ccc(F)cc2)c2ccccc2n1	MT stabilize HCS 33
COC(=O)c1ccc(COc2ccc(/C=N/Nc3nc(C)cc(=O)[nH]3)cc2)cc1	none (no result: STAT3 act, MT stabilize HCS, STAT1 inh, STAT3 blocker)
N=c1c2c(n(Cc3ccc(F)cc3)c3c1CCC3)CCCC2	none
N#CC1=C2SCC(O)(c3ccccc3)N2C(=O)CC1c1cccs1 (stereo unspecified)	MT stabilize HCS 32, bCat nuc transl 176
C=CCNC(=O)C(=O)NCCOc1ccccc1Cl	MT stabilize HCS 23
C1CCC(C(CC2CCCCN2)C2CCCCC2)CC1 (stereo unspecified)	MT stabilize HCS 35
Cc1nn2c(COc3ccc(NC(=O)c4ccccc4Cl)cc3)nnc2c2ccccc12	MT stabilize HCS 18
O=C(Nc1ccc(Cl)cn1)c1ccc([N+](=O)[O-])o1	MT stabilize HCS 8.3
Nc1nn2cc(-c3ccccc3)nc2c2ccccc12	STAT3 act 135
CCOc1ccc(-c2nc(N)ncc2Oc2cccc(OC)c2)c(O)c1	MT stabilize HCS 8.2 (no result: bCat nuc transl)
CC(C)COc1ccc(-c2cc(C(=O)NN)[nH]n2)cc1	none
CCn1nc(C)c(CNC(=O)CCc2nnc(Cc3c[nH]c4ccccc34)o2)c1C	none
Cn1c(CNC(=O)c2ccc(F)cc2)nc2ccccc21	none
O=C(N/N=C/c1cccs1)c1cc(-c2ccc3ccccc3c2)n[nH]1	none
C/C(=N/NC(=O)CNC(=O)c1ccccn1)c1cccc([N+](=O)[O-])c1	none
Cc1ccc(CC(=O)NCc2ccc(F)cc2)cc1	MT stabilize HCS 25
COc1ccc(C)cc1NC(=S)NC(C)c1ccc(OC)c(OC)c1 (stereo unspecified)	none
Cc1cc(SCC(=O)NN)c2cc(Br)ccc2n1	none (no result: STAT3 act, MT stabilize HCS, STAT1 inh, STAT3 blocker)
Cc1cc(C(=O)N/N=C/c2ccc(C)o2)c2ccccc2n1	MT stabilize HCS 15
CSc1ccc(C2c3[nH]c4ccccc4c3CCN2C(=O)c2cc(C)n(C)n2)cc1 (stereo unspecified)	STAT3 act 148
Cc1cc(C)cc(NC2=NC3(CCCCC3)N=C(N)N2)c1	MT stabilize HCS 47
CN(C)/C=C1\C(=O)Nc2ccccc21	STAT3 act 135
Cc1nc2c(C)cccc2cc1C(=O)N/N=C/c1ccc(N(C)C)cc1	MT stabilize HCS 40
CC(=O)N1CC(=O)N(Cc2ccccc2)/C(=C/c2ccccc2)C1=O	none
CCOC(=O)C1CCCN(S(=O)(=O)c2ccc(OC)c3ccccc23)C1 (stereo unspecified)	MT stabilize HCS 11 (no result: bCat nuc transl)
[O-][N+]1=c2ccc(Nc3ccccc3)cc2=NC12CCCCC2	MT stabilize HCS 29
COc1ccc(N(C)S(=O)(=O)c2cccc3cccnc23)c(OC)c1	MT stabilize HCS 55, bCat nuc transl 56
OCCC1CN(Cc2cccn2-c2ncccn2)CCN1CCc1ccccc1 (stereo unspecified)	none
CCN(CC)c1ccc(NC(=S)Nc2ccc(F)cc2)cc1	none
CCOc1cc(N2CCOCC2)c(OCC)cc1NC(C)C(=O)N1CCC(C)CC1 (stereo unspecified)	none
O=C(/C=C/Nc1ccc(S(=O)(=O)Nc2ncccn2)cc1)c1ccc2ccccc2c1	none (no result: STAT3 act, MT stabilize HCS, STAT1 inh, STAT3 blocker)
CCOc1ccc2nc(N(CCN(CC)CC)C(=O)c3cccc([N+](=O)[O-])c3)sc2c1	none
O=C1CC(c2ccccc2)CC(O)=C1C=NCCCN1CCOCC1 (stereo unspecified)	bCat nuc transl 53
CCCC1=C(C(=O)OCC)C(/C=C/c2ccccc2)n2ncnc2N1 (stereo unspecified)	MT stabilize HCS 45 (no result: bCat nuc transl)
O=C(Cn1cnc2sc(-c3ccccc3)cc2c1=O)NCc1ccccc1	MT stabilize HCS 36 (no result: bCat nuc transl)
COc1ccccc1-c1cc(C(=O)N/N=C\c2cnn(C)c2C)c2ccccc2n1	none
Cc1ccc(NC(=S)NC(=O)c2ccc(F)cc2)cc1S(=O)(=O)Nc1cccc(Cl)c1	MT stabilize HCS 20
COc1ccc(-c2cc(C(=O)N/N=C/c3sccc3C)c3ccccc3n2)c(OC)c1	STAT3 act 135 (no result: bCat nuc transl)
CCS(=O)(=O)n1nc(-c2ccccc2)cc1N	none (no result: bCat nuc transl)
Cc1ccc(C#CC[N+]2(CC#Cc3ccc(C)cc3)CCCCC2)cc1	none
CCCCn1c(CCC)nc([N+](=O)[O-])c1Sc1ccc(Cl)cn1	STAT1 inh 34 (no result: bCat nuc transl)
Cc1ccc(NC2=C(CC(=O)O)C(c3ccccc3)N(c3ccc(C)cc3)C2=O)cc1 (stereo unspecified)	MT stabilize HCS 12
Cc1noc(NC(=O)c2ccccc2C(F)(F)F)c1C#N	none
CCOc1ccc(-c2ccc(SCC(=O)Nc3nnc(CC)s3)nn2)cc1	none
Cc1c(-c2nc(N)nc(Nc3ccccc3)n2)oc2ccccc12	MT stabilize HCS 25
CCOc1ccc(-c2nc(N)ncc2Oc2ccccc2Br)c(O)c1	none (no result: bCat nuc transl)
CC(=O)N1CCc2c(sc(NC(=O)c3ccc4c(c3)OCCO4)c2C#N)C1	MT stabilize HCS 34, bCat nuc transl 57
